Results taken from ChEMBL document CHEMBL2439991, “Restraining the flexibility of the central linker in terameprocol results in constrained analogs with improved growth inhibitory activity” (Bioorg Med Chem Lett, 2013).

Key:
T47D = assay: Cytotoxicity against human T47D cells after 72 hrs by MTT assay; assay type: functional
How it was run: (§1)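 MTT redox read-out; absorbance taken at 0 h (T0) and after 72 h exposure, with untreated cells as control (C). GI50 solved from (T − T0)/(C − T0) = 50%, i.e. viability halved relative to untreated after correction for time-zero cell count.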

BXPC-3 = assay: Cytotoxicity against human BxPC3 cells after 72 hrs by MTT assay; assay type: functional; conditions: BXPC-3, 72 h; how it was run: as §1
786-0 = assay: Cytotoxicity against human 786-0 cells after 72 hrs by MTT assay; assay type: functional; conditions: 786-0, 72 h; how it was run: as §1
T98G = assay: Cytotoxicity against human T98G cells after 72 hrs by MTT assay; assay type: functional; how it was run: as §1
HeLa = assay: Cytotoxicity against human HeLa cells after 72 hrs by MTT assay; assay type: functional; how it was run: as §1
[1] = Cytotoxicity against human U87 cells after 72 hrs by MTT assay; assay type: functional, U-87MG ATCC; conditions: U-87 MG; how it was run: as §1
NCI-H69 [2] = assay: Cytotoxicity against human H69 cells; assay type: functional, cell-based
NCI-H69 [3] = assay: Ratio of NDGA IC50 to compound IC50 for human H69 cells; assay type: functional

| Structure (SMILES) | GI50 (T47D) [µM] | GI50 (BXPC-3) [µM] | GI50 (786-0) [µM] | GI50 (T98G) [µM] | GI50 (HeLa) [µM] | GI50 [1] [µM] | IC50 (NCI-H69 [2]) [µM] | Ratio IC50 (NCI-H69 [3]) |
| --- | --- | --- | --- | --- | --- | --- | --- | --- |
| COc1ccc(CNS(=O)(=O)c2ccc(OC)c(OC)c2)cc1OC | > 100 | > 100 | > 100 | > 100 | > 100 | > 100 |  |  |
| COc1ccc(C2NCCc3cc(OC)c(OC)cc32)cc1OC (stereo not drawn) | > 100 | > 100 | > 100 | > 100 | 57.6 | > 100 |  |  |
| COc1ccc(CC(=O)N2CCc3cc(OC)c(OC)cc3C2)cc1OC | > 100 | > 100 | > 100 | > 100 | > 100 | > 100 |  |  |
| COc1ccc(CC(=O)Nc2ccc(OC)c(OC)c2)cc1OC | > 100 | > 100 | > 100 | > 100 | > 100 | > 100 |  |  |
| COc1ccc(CNC(=O)Nc2ccc(OC)c(OC)c2)cc1OC | > 100 | > 100 | > 100 | > 100 | > 100 | > 100 |  |  |
| COc1ccc(/C=C/C=C/c2ccc(OC)c(OC)c2)cc1OC | > 100 | 3.41 | 2.67 | > 100 | > 100 | > 100 |  |  |
| COc1ccc(/C=C/C(=O)NCc2ccc(OC)c(OC)c2)cc1OC | > 100 | > 75 | 68.4 | 70.3 | > 75 | 57.1 |  |  |
| COc1ccc(CCNC(=O)c2ccc(OC)c(OC)c2)cc1OC | > 100 | > 100 | > 100 | > 100 | > 100 | > 100 |  |  |
| COc1ccc([C@H]2O[C@H](c3ccc(OC)c(OC)c3)[C@@H](C)[C@H]2C)cc1OC [GANSCHISANDRINE] | 4.4 | 17.2 | > 75 | 58.3 | > 75 | > 75 |  |  |
| COc1ccc(CNC(=O)c2ccc(OC)c(OC)c2)cc1OC | > 100 | > 100 | > 100 | > 100 | > 100 | > 100 |  |  |
| COc1ccc(CNC(=O)NCc2ccc(OC)c(OC)c2)cc1OC | > 100 | > 100 | > 100 | > 100 | > 100 | > 100 |  |  |
| COc1ccc(NC(=O)Nc2ccc(OC)c(OC)c2)cc1OC | > 50 | > 50 | > 50 | > 50 | > 50 | > 50 |  |  |
| COc1ccc(CNC(=O)Cc2ccc(OC)c(OC)c2)cc1OC | > 100 | > 100 | > 100 | > 100 | > 100 | > 100 |  |  |
| COc1ccc(/C=C/C(=O)Nc2ccc(OC)c(OC)c2)cc1OC | > 50 | > 50 | > 50 | > 50 | > 50 | > 50 |  |  |
| COc1ccc(C[C@@H](C)[C@@H](C)Cc2ccc(OC)c(OC)c2)cc1OC [TERAMEPROCOL] | 5.36 | 17.1 | 4.54 | > 50 | > 50 | > 50 |  |  |
| COc1ccc(NS(=O)(=O)c2ccc(OC)c(OC)c2)cc1OC | > 100 | > 100 | > 100 | > 100 | > 100 | > 100 |  |  |
| COc1ccc(CCNS(=O)(=O)c2ccc(OC)c(OC)c2)cc1OC | > 100 | > 100 | > 100 | > 100 | > 100 | > 100 |  |  |
| COc1ccc(C2=NCCc3cc(OC)c(OC)cc32)cc1OC | > 100 | > 100 | > 100 | > 100 | 79.3 | > 100 |  |  |
| COc1ccc(CN2CCc3cc(OC)c(OC)cc3C2)cc1OC | 45.4 | > 100 | > 100 | > 100 | 55.9 | > 100 |  |  |
| COc1ccc(CCNC(=O)Cc2ccc(OC)c(OC)c2)cc1OC | > 100 | > 100 | > 100 | > 100 | > 100 | > 100 |  |  |
| CC(Cc1ccc(O)c(O)c1)C(C)Cc1ccc(O)c(O)c1 (stereo not drawn) [NORDIHYDROGUAIARETIC ACID] |  |  |  |  |  |  | 4.4 |  |
| COc1ccc(NC(=O)c2ccc(OC)c(OC)c2)cc1OC | > 100 | > 100 | > 100 | > 100 | > 100 | > 100 |  |  |
| COc1ccc(S(=O)(=O)N2CCc3cc(OC)c(OC)cc3C2)cc1OC | > 50 | > 50 | > 50 | > 50 | > 50 | > 50 |  |  |
| COc1ccc(/C=C2/CCc3cc(OC)c(OC)cc32)cc1OC (mixture of isomers) | 4.24 | 8.1 | 5.5 | > 25 | > 25 | > 25 |  |  |
| Oc1ccc(CCCCc2ccc(O)c(O)c2)cc1O |  |  |  |  |  |  | 0.3 | 10 |
| COc1ccc(C(=O)N2CCc3cc(OC)c(OC)cc3C2)cc1OC | 11.9 | 13.6 | 24.1 | 10.1 | 8.23 | 20.6 |  |  |
| COc1ccc(C(=O)C2=NCCc3cc(OC)c(OC)cc32)cc1OC | 16.1 | 26.3 | > 100 | > 100 | 16.9 | > 100 |  |  |
